Data taken from publication PMC8851504 (Proceedings of the National Academy of Sciences of the …, 2022).
Bridge positions count the residues as written; N and C are the ends. Ends that are not written are not given here.

Assays:
[1] = tested on: paw-withdrawal threshold to mechanical stimulus in mice; assay: Paw-withdrawal threshold to mechanical stimulus; assay type: in vivo, mouse (C57BL/6J); conditions: 200 pmol i.pl.; measured 1 h to 7 d; vs saline; n = 6 per group
Outline: (§1)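 Male C57BL/6J mice (5 wk old) were given 200 pmol test compound, or vehicle alone, by shallow intraplantar hind-paw injection in 20 µL saline with 0.1% BSA. After 30 min acclimatisation on bar-bottom enclosures, paw-withdrawal thresholds were measured. Mechanical thresholds used automatic von Frey and thermal thresholds an automated thermal device. Readings were taken 3 d before injection and at 1 h–7 d, blinded, n = 6/group, two-way ANOVA with Šídák's test.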

[2] = tested on: sheep blowflies (Lucilia cuprina); assay: Sheep blowfly paralysis/survival assay after injection; assay type: in vivo; conditions: intraabdominal injection, up to 41 nmol/g (as stated in main text)
[3] = tested on: paw-withdrawal threshold to thermal stimulus in mice; assay: Paw-withdrawal threshold to thermal stimulus; assay type: in vivo, mouse (C57BL/6J); conditions: 200 pmol i.pl.; measured 1 h to 7 d; vs saline; n = 6 per group
Outline: as §1

paw inflammation in mice = assay: Paw inflammation: visual inspection and paw thickness by calipers; assay type: in vivo, mouse (C57BL/6J); conditions: 200 pmol i.pl.; over the time course of the experiment
Outline: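 In male C57BL/6J mice, 200 pmol test compound, or vehicle alone, was injected intraplantar in 20 µL saline with 0.1% BSA. The injected paw was inspected for swelling and reddening at each time point up to 7 d. At 3 d, both hind paws were measured with electronic calipers and expressed as an ipsilateral/contralateral ratio. Groups were n = 6, compared by unpaired t test.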

[4] = tested on: fruit flies (Drosophila melanogaster); assay: Fruit fly paralysis/survival assay after injection; assay type: in vivo; conditions: intraabdominal injection, up to 41 nmol/g (as stated in main text)
[5] = tested on: human ErbB1 receptor (hErbB1) transiently expressed in HEK293T cells; assay: BRET assay of ligand-induced ErbB1 activation; assay type: cell-based; conditions: for Agonism at / potency on mammalian ErbB1 (summary in words): summary statement
[6] = tested on: Erk1/2 phosphorylation downstream of human ErbB1 in HEK293 cells; assay type: cell-based; conditions: comparison with hEGF; 2.5 or 10 nM; n = 3
Outline: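 HEK293 cells at ~80% confluence were transfected with 15 ng human ErbB1 plasmid (Lipofectamine LTX) and grown 24 h in DMEM with 10% FBS. […] RIPA lysates containing protease and phosphatase inhibitors were run on SDS-PAGE and probed for phospho-Erk1/2 and GAPDH by fluorescent immunoblot. Phospho-Erk was normalised to GAPDH; n = 3, one-way ANOVA with Šídák's test.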

[7] = tested on: crickets (Acheta domesticus); assay: Cricket righting assay after injection; assay type: in vivo; conditions: intraabdominal injection, up to 41 nmol/g (as stated in main text)
Outline: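 House crickets (average mass 50 mg) received intraabdominal injections of 2 μL water or test compound at 1.4 to 41.5 nmol/g. Each cricket was then placed on its back and the time taken to right itself was recorded. Treated and water groups were compared by one-way ANOVA with Šídák's test.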

[8] = tested on: hypersensitivity of the injected paw in mice; assay: Time course of hypersensitivity; assay type: in vivo, mouse (C57BL/6J); conditions: intraplantar injection in mice
Outline: as §1

rMg1a: Mg1a produced by recombinant expression in bacteria with an additional Gly residue at the N terminus (GDISDYGDPCSDDLKDYCIHGDCFFLKELNQPACRCYTGYYGSRCEHIDHN; not fully specified; left off: His6, N-terminal, cleaved | MBP, N-terminal, cleaved)
Paw-withdrawal threshold to mechanical stimulus [1]: significant decrease
Effect on blowflies after injection [2]: no effect
Paw-withdrawal threshold to thermal stimulus [3]: significant decrease
Visual signs of inflammation (e.g., redness or swelling) (paw inflammation in mice): no visual signs of inflammation
Effect on fruit flies after injection [4]: no effect
Activity at hErbB1 (in words) ([5]; BRET, HEK293T cells, Fig. 3A: stimulation with 100 nM ligand): active at hErbB1
Agonism at / potency on mammalian ErbB1 (summary in words) [5]: potent ligand of mammalian ErbB1 with activity comparable to that of hEGF
Erk1/2 phosphorylation compared with hEGF [6]: equivalent to that caused by hEGF
Effect on crickets after injection [7]: no effect

Mg1a (GDISDYGDPCSDDLKDYCIHGDCFFLKELNQPACRCYTGYYGSRCEHIDHN; disulfide 10-23, 18-34, 36-45)
Agonism at / potency on mammalian ErbB1 (summary in words) [5]: potent agonist of the mammalian EGF receptor ErbB1
Hypersensitivity of the injected paw (summary in words) [8]: long-lasting hypersensitivity
